# Measurements reported in paper PMC8966054 (Bioorganic & medicinal chemistry letters, 2022).
# Key:
# 6-OHDA mouse model = 6-OHDA mouse model ref 13; cited from earlier work
# Metabolite ID study = assay type: in vitro ADME
# [1] = Human plasma protein binding; assay type: in vitro ADME; details: fraction unbound
# [2] = Mouse liver microsome stability / intrinsic clearance; assay type: in vitro ADME; details: for CLint scaled: mouse, liver microsomes
# [3] = Human liver microsome stability / intrinsic clearance; assay type: in vitro ADME; details: for CLint scaled: human, liver microsomes
# [4] = system: other dopamine receptors (D1-3,5); assay: Binding at other dopamine receptors; set-up: species or system human
# In short: (§1)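 Ki from competitive inhibition of radioligand binding in membranes from HEK293 cells stably expressing the human receptor. [3H]N-methylspiperone was used for D2R, D3R and D4R, and [3H]SCH23390 for D1R and D5R.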
# hD4R = molecular target: T1, hD4R (Homo sapiens, UniProt P21917); assay: D4R competitive radioligand binding
# T1 sequence (P21917 1-419): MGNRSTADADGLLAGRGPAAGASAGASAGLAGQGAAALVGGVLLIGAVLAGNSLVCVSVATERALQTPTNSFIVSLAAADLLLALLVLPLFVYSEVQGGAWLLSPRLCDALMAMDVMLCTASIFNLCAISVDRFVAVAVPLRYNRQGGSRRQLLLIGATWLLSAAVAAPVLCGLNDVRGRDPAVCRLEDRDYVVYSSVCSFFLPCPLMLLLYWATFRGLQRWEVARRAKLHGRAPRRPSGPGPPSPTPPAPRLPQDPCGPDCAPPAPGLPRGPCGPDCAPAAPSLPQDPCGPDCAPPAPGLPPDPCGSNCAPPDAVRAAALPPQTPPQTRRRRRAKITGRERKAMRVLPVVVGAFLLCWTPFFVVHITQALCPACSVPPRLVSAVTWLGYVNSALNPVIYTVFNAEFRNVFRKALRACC
# In short: as §1
# In vivo rat cassette PK = details: iv, 0.25 mg/kg
# Mouse plasma stability = assay type: in vitro ADME
Structure (SMILES),CLint scaled [2] [mL/min/kg],CLint scaled [3] [mL/min/kg],further results
COc1ccc(CN2CCC[C@H](OCc3cccc(F)c3)C2)cc1F [Compound 8a],,,Selectivity against the other dopamine receptors [4]: selective
COc1ccc(CN2CCC[C@@H](OCc3ccc(F)c(C)c3)C2)cc1F [Compound 8d],,,"Fold less active, (R)-enantiomer vs (S)-enantiomer at D4 (hD4R): 15 fold"
Fc1cccc(CO[C@H]2CCCN(Cc3ncn4ccccc34)C2)c1 [Compound 8n],,,D4 activity (hD4R): much less active or inactive
FC(F)(F)Oc1cccc(CO[C@H]2CCCN(Cc3ncc4ccccn34)C2)c1 [Compound 8q],,,D4 activity (hD4R): much less active or inactive
Cc1cccc(CO[C@H]2CCCN(Cc3ncc4ccccn34)C2)n1 [Compound 8r],,,D4 activity (hD4R): much less active or inactive
Fc1cccc(COC2CCN(Cc3cn4ccccc4n3)CC2)c1 [Compound 9a],380,< 23.1,Mouse liver microsome stability [2]: modestly stable; Human liver microsome stability [3]: stable; Fold improvement of D4 activity vs 3-O-derivative (hD4R): 10 fold
FC(F)(F)c1cccc(COC2CCN(Cc3cn4ccccc4n3)CC2)c1 [Compound 9c],310,44.6,
Fc1cccc(COC2CCN(Cc3ncn4ccccc34)CC2)c1 [Compound 9h],1260,340,Mouse liver microsome stability [2]: not as stable; Human liver microsome stability [3]: not as stable
Cc1nc(CN2CCC(OCc3cccc(C(F)(F)F)c3)CC2)c2ccccn12 [Compound 9i],272,85.3,
FC(F)(F)c1cccc(COC2CCN(Cc3ccc4[nH]cnc4c3)CC2)c1 [Compound 9m],76.4,32.9,
Cn1cnc2cc(CN3CCC(OCc4cccc(C(F)(F)F)c4)CC3)ccc21 [Compound 9p],85.2,63.3,clearance (In vivo rat cassette PK): 107 mL/min/kg
Cn1ncc2cc(CN3CCC(OCc4cccc(C(F)(F)F)c4)CC3)ccc21 [Compound 9w],85.2,63.3,
Fc1ccc(COC2CCN(Cc3cc4ccc(Cl)cc4[nH]3)CC2)cc1F [Compound 9y],83.2,23.5,C0 (In vivo rat cassette PK): 36.9 ng/mL
FC(F)(F)c1cccc(COC2CCN(Cc3cc4ccc(Cl)cc4[nH]3)CC2)c1 [Compound 9z],71.5,26.9,
Cc1c(Cl)cccc1NC(=O)CN1CCC(OCc2ccc(F)c(F)c2)CC1 [Compound 11a],287,145,Selectivity against the other dopamine receptors [4]: selective for D4; C0 (In vivo rat cassette PK): 91 ng/mL; clearance (In vivo rat cassette PK): 22 mL/min/kg
Cc1cc(NC(=O)CN2CCC(OCc3ccc(F)c(F)c3)CC2)ccc1F [Compound 11d],306,49.5,Selectivity against the other dopamine receptors [4]: selective for D4; Mouse liver microsome stability [2]: moderately stable; Human liver microsome stability [3]: moderately stable; Mouse plasma stability (Mouse plasma stability): not stable; Plasma stability (footnote symbol in mPPB column) (Mouse plasma stability; mouse plasma): c

# Now from value to molecule, other results behind:
CLint scaled [2] [mL/min/kg],CLint scaled [3] [mL/min/kg],Structure (SMILES),further results
2130,,"COc1ccc(CN2CCO[C@H](COc3ccccc3)C2)cc1F [Compound 1, reference compound]",Dyskinesia AIM (abnormal involuntary movement) scores (6-OHDA mouse model): dose-dependent reduction; Major metabolic liability (metabolite ID) (Metabolite ID study): N-dealkylation; Plasma Protein Binding (%fu) hPPB [1]: 3.1 %fu; Mouse liver microsome stability [2]: highly unstable; Human liver microsome stability [3]: highly unstable
1260,272,COc1ccc(CN2CCC[C@H](OCc3ccc(F)c(F)c3)C2)cc1F [Compound 8b],
1400,689,Fc1ccc(CO[C@H]2CCCN(Cc3cn4ccccc4n3)C2)cc1F [Compound 8i],
5370,622,Fc1ccc(CO[C@H]2CCCN(Cc3ncn4ccccc34)C2)cc1F [Compound 8o],
158,< 20,Fc1ccc(COC2CCN(Cc3cn4ccccc4n3)CC2)cc1F [Compound 9b],clearance (In vivo rat cassette PK): 116 mL/min/kg; Mouse liver microsome stability [2]: modestly stable; Human liver microsome stability [3]: stable
96.8,44.1,Fc1cc(COC2CCN(Cc3cn4ccccc4n3)CC2)ccc1Cl [Compound 9d],clearance (In vivo rat cassette PK): 134 mL/min/kg
917,212,Fc1cc(COC2CCN(Cc3ncc4ccccn34)CC2)ccc1Cl [Compound 9e],Mouse liver microsome stability [2]: not as stable; Human liver microsome stability [3]: not as stable
140,114,Cc1nc(CN2CCC(OCc3ccc(Cl)c(F)c3)CC2)c2ccccn12 [Compound 9j],
90.4,48.3,Fc1cc(COC2CCN(Cc3ccc4[nH]cnc4c3)CC2)ccc1Cl [Compound 9l],clearance (In vivo rat cassette PK): 199 mL/min/kg
93.9,< 20,Fc1ccc(COC2CCN(Cc3ccc4[nH]cnc4c3)CC2)cc1F [Compound 9n],clearance (In vivo rat cassette PK): 235 mL/min/kg
104,,Cn1ncc2cc(CN3CCC(OCc4ccc(F)c(F)c4)CC3)ccc21 [Compound 9u],clearance (In vivo rat cassette PK): 140 mL/min/kg
85.3,42.7,Cn1ncc2cc(CN3CCC(OCc4ccc(Cl)c(F)c4)CC3)ccc21 [Compound 9v],
